Key:
[1] = biological target: T1, Integrin alpha-4/beta-7 (Homo sapiens) (UniProt P13612+P26010); assay: Ability to inhibit adhesion of alpha4-beta7 integrin expressing 38-beta7 lymphoma cells to chinese hamster ovary (CHO) cells stably transfected with MAdCAM-1; assay type: cell-based
In short: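 38-β7 lymphoma cells (α4β7+) labelled 30 min at 37 °C with 12 μg/mL H33342, then 8×10^5/mL in buffer with 1.0 mM Ca2+/Mg2+. Preincubated 10 min at 37 °C with peptide at 1 mg/mL final. Allowed to adhere 30 min at 37 °C to confluent MAdCAM-1-transfected CHO monolayers (seeded 24 h before). Nonadherent cells removed by inverse centrifugation. Result given as % of medium control, mean of two experiments.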

[2] = biological target: T1, Integrin alpha-4/beta-7 (Homo sapiens); assay: Inhibition of alpha4-beta7 lymphoma cell binding to CHO-VCAM-1 cells.; assay type: cell-based

Compound | Adhesion [1] [%] | Adhesion [2] [%]
CC(C)C[C@@H]1NC(=O)[C@@H](C)NC(=O)[C@@H](Cc2ccccc2)NC(=O)[C@@H](CC(=O)O)NC(=O)[C@H]([C@@H](C)O)NC(=O)[C@@H](CC(=O)O)NC1=O | 63 | –
CC(C)C[C@@H]1NC(=O)[C@H](C)NC(=O)[C@@H](C)NC(=O)[C@@H]([C@@H](C)O)NC(=O)[C@@H](CC(=O)O)NC1=O | 85 | –
CC(C)C[C@@H]1NC(=O)[C@@H](CC(=O)O)NC(=O)[C@H]2CCCN2C(=O)[C@@H](C)NC(=O)[C@H]([C@@H](C)O)NC(=O)[C@@H](CC(=O)O)NC1=O | 115 | –
C[C@H]1NC(=O)[C@H]2CCCN2C(=O)[C@@H](CC(=O)O)NC(=O)[C@H]([C@@H](C)O)NC(=O)[C@@H](CC(=O)O)NC(=O)[C@H](Cc2ccccc2)NC1=O | 102 | –
NC(=O)C[C@@H]1NC(=O)CNC(=O)[C@@H](Cc2ccccc2)NC(=O)[C@@H](Cc2c[nH]cn2)NC(=O)[C@@H](CCC(=O)O)NC1=O | 100 | 93
CC(C)C[C@@H]1NC(=O)[C@@H](Cc2ccccc2)NC(=O)[C@H]2CCCN2C(=O)[C@@H](CCCCN)NC(=O)[C@H]([C@@H](C)O)NC(=O)[C@@H](CC(=O)O)NC1=O | 85 | –
CC(C)C[C@@H]1NC(=O)[C@@H](C)NC(=O)[C@H]2CCCN2C(=O)[C@@H](C)NC(=O)[C@H]([C@@H](C)O)NC(=O)[C@@H](CC(=O)O)NC1=O | 7 | –
CC[C@H](C)[C@H]1NC(=O)[C@H](C)NC(=O)[C@@H](C)NC(=O)[C@H]([C@@H](C)O)NC(=O)[C@@H](CC(=O)O)NC1=O (stereo in doubt; P1) | 100 | –
CC(C)C[C@@H]1NC(=O)[C@@H](CCCN=C(N)N)NC(=O)[C@H]2CCCN2C(=O)[C@@H](C)NC(=O)[C@H]([C@@H](C)O)NC(=O)[C@@H](CC(=O)O)NC1=O | 26 | –
CC(C)C[C@@H]1NC(=O)[C@H]2CCCN2C(=O)[C@H](C)NC(=O)[C@@H](C)NC(=O)[C@H]([C@@H](C)O)NC(=O)[C@@H](CC(=O)O)NC1=O | 30 | –
CC(C)C[C@@H]1NC(=O)[C@@H](C)NC(=O)[C@H](C)NC(=O)[C@@H](C)NC(=O)[C@H]([C@@H](C)O)NC(=O)[C@@H](CC(=O)O)NC1=O | 85 | –
CC[C@H](C)[C@H]1NC(=O)[C@H](C)NC(=O)[C@@H](C)NC(=O)[C@H]([C@@H](C)O)NC(=O)[C@@H](CC(=O)O)NC1=O (stereo in doubt; P6) | 63 | –
C[C@H]1NC(=O)[C@H]2CCCN2C(=O)[C@@H](CC(=O)O)NC(=O)[C@H]([C@@H](C)O)NC(=O)[C@@H](CC(=O)O)NC(=O)[C@@H](c2ccccc2)NC1=O | 114 | –
CC(C)C[C@@H]1NC(=O)[C@@H](CC(=O)O)NC(=O)[C@H]2CCCN2C(=O)[C@@H](Cc2ccccc2)NC(=O)[C@H]([C@@H](C)O)NC(=O)[C@@H](CC(=O)O)NC1=O | 100 | –
CC(C)C[C@@H]1NC(=O)[C@@H](C)NC(=O)[C@H]2CCCN2C(=O)[C@@H](CC(=O)O)NC(=O)[C@H](C(C)C)NC(=O)[C@@H](CC(=O)O)NC1=O | 40 | –
CC(C)C[C@@H]1NC(=O)[C@@H](CC(=O)O)NC(=O)[C@H]2CCCN2C(=O)[C@@H](Cc2c[nH]c3ccccc23)NC(=O)[C@H]([C@@H](C)O)NC(=O)[C@@H](CC(=O)O)NC1=O | 87 | –
CC(C)C[C@@H]1NC(=O)[C@@H]([C@@H](C)O)NC(=O)[C@H]2CCCN2C(=O)[C@@H](C)NC(=O)[C@H]([C@@H](C)O)NC(=O)[C@@H](CC(=O)O)NC1=O | 49 | –
CC(C)C[C@@H]1NC(=O)C(C2CCCCC2)NC(=O)[C@H]2CCCN2C(=O)[C@@H](CC(=O)O)NC(=O)[C@H]([C@@H](C)O)NC(=O)[C@@H](CC(=O)O)NC1=O (stereo partly specified) | 58 | –
CC(C)C[C@@H]1NC(=O)[C@@H](C)NC(=O)[C@H]2CCCN2C(=O)[C@@H](C)NC(=O)[C@H](CO)NC(=O)[C@@H](CC(=O)O)NC1=O | 90 | –
CC(C)C[C@@H]1NC(=O)[C@H](C)NC(=O)[C@H]2CCCN2C(=O)[C@H]([C@@H](C)O)NC(=O)[C@@H](CC(=O)O)NC1=O | 89 | –
CC(C)C[C@@H]1NC(=O)[C@@H](C)NC(=O)[C@H](C)NC(=O)[C@H]2CCCN2C(=O)[C@H]([C@@H](C)O)NC(=O)[C@@H](CC(=O)O)NC1=O | 111 | –
CC(C)C[C@@H]1NC(=O)[C@@H](CC(=O)O)NC(=O)[C@H]2CCCN2C(=O)[C@@H](CCCCN)NC(=O)[C@H]([C@@H](C)O)NC(=O)[C@@H](CC(=O)O)NC1=O | 102 | –
CC(C)C[C@@H]1NC(=O)[C@@H](C)NC(=O)[C@H]2CCCN2C(=O)[C@@H](C)NC(=O)[C@H](C(C)C)NC(=O)[C@@H](CC(=O)O)NC1=O | 50 | –
CC(C)C[C@@H]1NC(=O)[C@@H](CC(=O)O)NC(=O)[C@@H](CC(=O)O)NC(=O)[C@@H](C)NC(=O)[C@H]([C@@H](C)O)NC(=O)[C@@H](CC(=O)O)NC1=O | 99 | –
CC(C)C[C@@H]1NC(=O)[C@@H](CC(=O)O)NC(=O)[C@@H](Cc2ccccc2)NC(=O)[C@@H](C)NC(=O)[C@H]([C@@H](C)O)NC(=O)[C@@H](CC(=O)O)NC1=O | 86 | –

Now from value to molecule:

Adhesion [1] [%] | Adhesion [2] [%] | Compound
105 | – | C[C@H]1NC(=O)[C@H]2CCCN2C(=O)[C@@H](C)NC(=O)[C@H]([C@@H](C)O)NC(=O)[C@@H](CC(=O)O)NC(=O)CNC1=O
9 | – | CC(C)C[C@@H]1NC(=O)[C@@H]2Cc3ccccc3CN2C(=O)[C@H]2CCCN2C(=O)[C@@H](CC(=O)O)NC(=O)[C@H]([C@@H](C)O)NC(=O)[C@@H](CC(=O)O)NC1=O
98 | – | C[C@H]1NC(=O)[C@H]2CCCN2C(=O)[C@@H](CC(=O)O)NC(=O)[C@H]([C@@H](C)O)NC(=O)[C@@H](CC(=O)O)NC(=O)[C@H](c2ccccc2)NC1=O
81 | – | CC(C)C[C@@H]1NC(=O)[C@@H](Cc2ccc(O)cc2)NC(=O)[C@H]2CCCN2C(=O)[C@@H](CCCCN)NC(=O)[C@H]([C@@H](C)O)NC(=O)[C@@H](CC(=O)O)NC1=O
65 | – | CC(C)C[C@@H]1NC(=O)[C@@H](CCC(=O)O)NC(=O)[C@H]2CCCN2C(=O)[C@@H](C)NC(=O)[C@H]([C@@H](C)O)NC(=O)[C@@H](CC(=O)O)NC1=O
91 | – | CC(C)C[C@@H]1NC(=O)[C@@H](C)NC(=O)[C@H]2CCCN2C(=O)[C@@H](C)NC(=O)CNC(=O)[C@@H](CC(=O)O)NC1=O
76 | – | CC(C)C[C@@H]1NC(=O)[C@@H](CC(=O)O)NC(=O)[C@H]2CCCN2C(=O)[C@@H](Cc2ccc(O)cc2)NC(=O)[C@H]([C@@H](C)O)NC(=O)[C@@H](CC(=O)O)NC1=O
47 | – | CC(C)C[C@@H]1NC(=O)[C@@H](C)NC(=O)[C@H]2CCCN2C(=O)[C@@H](CC(=O)O)NC(=O)[C@H]([C@@H](C)O)NC(=O)[C@@H](CC(=O)O)NC1=O
64 | – | CC[C@H](C)[C@@H]1NC(=O)[C@@H](C)NC(=O)[C@H]2CCCN2C(=O)[C@@H](C)NC(=O)[C@H]([C@@H](C)O)NC(=O)[C@@H](CC(=O)O)NC1=O
137 | – | CC[C@H](C)[C@@H]1NC(=O)[C@H](C)NC(=O)[C@@H](C)NC(=O)[C@H]([C@@H](C)O)NC(=O)[C@@H](CC(=O)O)NC1=O
56 | – | CC(C)C[C@@H]1NC(=O)[C@@H](Cc2ccccc2)NC(=O)[C@@H](Cc2ccccc2)NC(=O)[C@@H](CC(=O)O)NC(=O)[C@H]([C@@H](C)O)NC(=O)[C@@H](CC(=O)O)NC1=O
83 | – | CSCC[C@H]1NC(=O)[C@H]([C@@H](C)O)NC(=O)[C@@H](CC(=O)O)NC(=O)[C@H](CC(C)C)NC(=O)[C@@H](CC(=O)O)NC(=O)[C@H]2CCCN2C1=O
10 | – | CC(C)C[C@@H]1NC(=O)[C@@H](Cc2ccc(C(=O)c3ccccc3)cc2)NC(=O)[C@H]2CCCN2C(=O)[C@@H](CC(=O)O)NC(=O)[C@H]([C@@H](C)O)NC(=O)[C@@H](CC(=O)O)NC1=O
97 | – | CC(C)[C@@H]1NC(=O)[C@@H](C)NC(=O)[C@H]2CCCN2C(=O)[C@@H](C)NC(=O)[C@H]([C@@H](C)O)NC(=O)[C@@H](CC(=O)O)NC1=O
74 | – | CC(C)C[C@@H]1NC(=O)[C@H]2CCCN2C(=O)[C@@H](C)NC(=O)[C@H]([C@@H](C)O)NC(=O)[C@@H](CC(=O)O)NC1=O

— ChEMBL document CHEMBL1134773, “Design and synthesis of potent and selective alpha(4)beta(7) integrin antagonists” (J Med Chem, 2001)
